Source: ChEMBL document CHEMBL4190298, “Stereochemistry of a Second Riolozane and Other Diterpenoids from Jatropha dioica” (J Nat Prod, 2017)
pIC50: −log10 of the molar value.

Key:
Human alphaherpesvirus 2 [1] = experiment: Antiviral activity against HSV-2 infected in African green monkey Vero cells assessed as inhibition of virus plaque formation after 72 hrs by Giemsa staining based assay; format: functional, organism-based; settings: Human alphaherpesvirus 2, Vero
In short: (§1)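 Vero cells (ATCC CRL-1586) were grown in advanced DMEM with 2% FBS at 37 °C and 5% CO2. Wells of 5×10^5 cells were infected with 100 PFU HSV-1 or HSV-2 for 1 h at 37 °C. The supernatant was then replaced with medium containing 1% DMSO, 0.32% IgG and compound at 80, 160 or 320 μM. After 72 h, cells were MeOH-fixed and Giemsa-stained. Mock and acyclovir controls; triplicate.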

[2] = Selectivity index, ratio of CC50 for African green monkey Vero cells to IC50 for HSV-2 infected in African green monkey Vero cells; format: toxicity; settings: HSV-2 infected Vero cells, read-out: Ratio CC50/IC50
Human alphaherpesvirus 1 [3] = experiment: Antiviral activity against HSV-1 infected in African green monkey Vero cells assessed as inhibition of virus plaque formation after 72 hrs by Giemsa staining based assay; format: functional, organism-based; settings: Human alphaherpesvirus 1, Vero; in short: as §1
[4] = Selectivity index, ratio of CC50 for African green monkey Vero cells to IC50 for HSV-1 infected in African green monkey Vero cells; format: toxicity; settings: HSV-1 infected Vero cells, read-out: Ratio CC50/IC50
[5] = Cytotoxicity against African green monkey Vero cells assessed as reduction in cell viability after 3 days by MTT assay; format: cell-based; settings: chlorocebus sabaeus
In short: (§2)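 Vero cells (ATCC CRL-1586) were grown in advanced DMEM with 2% FBS at 37 °C and 5% CO2 and exposed to compound at 100, 200, 400, 800 or 1600 μM for 3 days. Viability was read by MTT (10 μL of 5 mg/mL stock added). CC50 is the concentration reducing viability by 50% relative to untreated cells, taken as 100%. Triplicate; mean ± SD.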

[6] = Cytotoxicity against African green monkey Vero cells; format: cell-based; settings: chlorocebus sabaeus; in short: as §2
Human alphaherpesvirus 2 [7] = experiment: Antiviral activity against HSV-2 infected in African green monkey Vero cells assessed as inhibition of virus plaque formation; format: functional, organism-based; settings: Human alphaherpesvirus 2, Vero; in short: as §1
Human alphaherpesvirus 1 [8] = experiment: Antiviral activity against HSV-1 infected in African green monkey Vero cells assessed as inhibition of virus plaque formation; format: functional, organism-based; settings: Human alphaherpesvirus 1, Vero; in short: as §1

Compound | pIC50 (Human alphaherpesvirus 2 [1]) | selectivity ratio [2] | pIC50 (Human alphaherpesvirus 1 [3]) | selectivity ratio [4] | CC50 at 72 h [5] [µM] | CC50 [6] [µM] | pIC50 (Human alphaherpesvirus 2 [7]) | pIC50 (Human alphaherpesvirus 1 [8])
C[C@@H]1CC2=C(C1)[C@@H]([C@@]1(C)C(=O)C[C@H]3[C@@H](C1=O)C3(C)C)[C@@H](C)C2=O | 3.76 | 3.4 | 3.75 | 3.2 | 584 | – | – | –
C/C1=C/[C@]23O[C@H]2[C@H](C)C[C@@H]3C(=O)[C@]2(C)C(=O)CC(C)(C)[C@H]2CC1=O | < 3.52 | – | < 3.52 | – | > 1520 | – | – | –
Nc1nc2c(ncn2COCCO)c(=O)[nH]1 [ACYCLOVIR] | 5.51 | – | 5.32 | – | – | – | – | –
C[C@@H]1CC2=C(C1)[C@@H]([C@@]1(C)C(=O)C[C@H]3[C@@H](C1=O)C3(C)C)[C@H](C)C2=O | – | 5.8 | – | 5.8 | – | 1220 | 3.68 | 3.68
